HDAC3 inhib: blocks human histone deacetylase 3; 0.15% of 320,000 active; recombinant HDAC3, fluorogenic peptide/trypsin coupled, fluorescence; inhibition, % at 8.3 µM; O15379; in the data active = inhibition above about 26%, passing the limit was not always enough; inconclusive = no clear call, values can overlap the other calls
AHR activator: human AHR activation; 2.5% of 320,000 active; AHR-responsive luciferase reporter cells, luminescence; activation, % at 5 µM; P35869; in the data active = activation above about 47%
CTSL1 counter-1: cathepsin L1 inhibition, PFM18AAP counter-screen; recombinant F. hepatica cathepsin L1, Z-Leu-Arg-MCA fluorescence; inhibition, % at 5.96 µM; 0.49% of 300,000 active; AID 1906;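 active = inhibition above the mean of all tested compounds plus 3 SD, set per screening campaign, cut at about 17% in these data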
PfM18AAP inh-1: blocks P. falciparum M18 aspartyl aminopeptidase. recombinant PfM18AAP, H-Glu-NHMec fluorogenic cleavage. inhibition, % at 7.35 µM. 1.2% of 290,000 active. AID 1822;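 active = inhibition above the campaign mean inhibition over all tested compounds plus 3 SD, cut at about 28% in these data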
SENP1 FRET inh: blocks the human SENP1 SUMO protease catalytic domain; Q9P0U3; 0.21% of 360,000 active; inhibition, % at 10 µM; AID 624204; recombinant SENP1 catalytic domain, CyPet-SUMO1-YPet FRET cleavage;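 active = inhibition at least 30% at 10 µM, raw YFP signal under a set limit, fluorescence ratio 0.5 to 1.5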
Target sequence (Q9P0U3 419-644 limits assumed): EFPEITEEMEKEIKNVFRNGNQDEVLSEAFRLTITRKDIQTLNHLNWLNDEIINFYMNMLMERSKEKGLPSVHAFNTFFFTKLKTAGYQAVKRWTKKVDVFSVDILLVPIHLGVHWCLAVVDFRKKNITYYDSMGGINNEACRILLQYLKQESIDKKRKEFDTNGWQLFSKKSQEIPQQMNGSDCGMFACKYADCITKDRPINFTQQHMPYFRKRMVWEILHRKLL
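Test system: hSENP1 catalytic domain, recombinant; Amount: 20 pM final SENP1 enzyme; Medium: Tris pH 8 buffer plus EDTA, NaCl, BME, BSA, NP40, catalase; Schedule: 50 min enzyme reaction, room temperature, light-protected; Technique: FRET fluorescence in CFP and YFP emission channels; Controls: no-enzyme wells low, DMSO-plus-enzyme wells high control.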
GAA850 FXN act: activators of GAA850 frataxin (FXN) promoter | activation, % at 6 µM | HEK293 lucGAA850 FXN promoter luciferase reporter, 24 h; percent of 10 µM SAHA response | 0.56% of 360,000 active;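 active = activation above the average of all compounds screened plus 3 SD, cutoff fixed separately per campaign, cut at about 7.5% in these data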
PfM18AAP inh-2: confirmation of Plasmodium falciparum M18 aspartyl aminopeptidase inhibitors; shares compounds with PfM18AAP inh-1; recombinant PfM18AAP, H-Glu-NHMec fluorogenic cleavage; inhibition, % at 7.35 µM; 28% of 2,400 active;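 active = mean inhibition over replicate wells above the hit cutoff set for the earlier primary screen, cut at about 29% in these data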
CTSL1 counter-2: Cathepsin L (human) inhibition, confirmation | 2,400 tested, under 10 active | inhibition, % at 5.96 µM | shares compounds with PfM18AAP inh-1 | purified cathepsin L1, Z-Leu-Arg-MCA fluorescence;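 active = average inhibition across replicates above the hit cutoff set in the earlier primary screen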
Target sequence (P07711 whole entry, looked up): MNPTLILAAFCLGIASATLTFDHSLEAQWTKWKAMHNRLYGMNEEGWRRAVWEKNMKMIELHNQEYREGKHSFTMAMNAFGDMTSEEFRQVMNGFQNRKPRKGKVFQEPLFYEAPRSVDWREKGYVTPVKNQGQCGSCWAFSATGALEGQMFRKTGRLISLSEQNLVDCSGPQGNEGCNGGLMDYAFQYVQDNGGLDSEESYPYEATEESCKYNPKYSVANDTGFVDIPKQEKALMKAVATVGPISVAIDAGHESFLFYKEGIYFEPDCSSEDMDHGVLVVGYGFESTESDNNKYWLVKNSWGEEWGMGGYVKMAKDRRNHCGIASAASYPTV
Hits are given with their value; . = inactive; ? = inconclusive; / = not tested or not shown. The list is not random: actives were taken first. Their share in the collection is about 4.2%.

SMILES	HDAC3 inhib	AHR activator	CTSL1 counter-1	PfM18AAP inh-1	SENP1 FRET inh	GAA850 FXN act	PfM18AAP inh-2	CTSL1 counter-2
O=C(CSCc1ccccc1)NNc1c(F)c(F)cc(F)c1F	.	.	.	.	.	.	/	/
N#CC1=C(N)NC(=S)C(C(N)=O)C1c1ccccc1F (centres undefined)	.	.	.	46	.	.	30	.
Cc1cc(Nc2ccccc2Br)n2nc(C)nc2n1	.	.	.	.	.	.	/	/
Cc1cc(O)c(N)c(C)c1Cl	.	.	.	50	.	.	68	.
Cc1ccc(C(=O)Nn2cnnc2)cc1S(=O)(=O)N1CCOCC1	.	.	.	51	.	.	44	.
COc1cc(/C=N/Nc2ccc([N+](=O)[O-])cn2)cc(OC)c1O	.	/	/	38	.	.	.	.
O=C(Nc1ccc(Cl)cc1)Nn1cnnc1	/	/	/	68	.	.	57	.
NNC(=O)c1cc(O)c(O)c(O)c1	.	.	.	65	.	.	44	.
COc1ccc([C@@H]2[C@@H]3C(=O)N(C(C)(C)C)C(=O)[C@@H]3[C@]3(Cc4ccc(Cl)cc4)C(=O)N(c4ccc(OC)cc4)C(=O)N23)cc1	.	.	.	/	.	.	/	/
Cc1cc(NC(=O)c2ccccc2)ccc1NC(=O)Cc1ccccc1	.	.	.	.	.	.	/	/
COc1cccc(NC(=O)CCC2CCN(C(=O)C(OC)c3ccccc3)CC2)c1 (centres undefined)	/	/	/	/	.	.	/	/
CC12CC(NC(=O)N1c1cccc(C(=O)Nc3ncn[nH]3)c1)c1ccccc1O2 (centres undefined)	.	.	.	43	.	.	50	.
CCOc1ccccc1N=Cc1c(O)c2ccccc2oc1=O	.	.	.	.	.	.	/	/
CCc1ccc(C(=O)COC(=O)c2cncc(Br)c2)cc1	.	.	.	.	.	.	/	/
O=C(O)c1ccccc1N/N=C/C1=C(N2CCOCC2)C(=C\c2ccccc2)/CC1	.	.	.	.	.	.	/	/
COc1ccccc1S(=O)(=O)N1CCN(S(=O)(=O)c2ccccc2C#N)CC1	.	.	.	.	.	.	/	/
O=C(O)CCCCCn1c(SCC(=O)N2CCCC2)nc2ccsc2c1=O	.	.	.	.	.	.	/	/
Cc1nc2ccccn2c1C(=O)NNC(=O)Nc1ccccc1	.	.	.	66	.	.	67	.
CCOC(=O)NC(=O)/C(C#N)=N\Nc1cccc(Cl)c1	.	.	.	.	.	.	/	/
COc1cc(C(=O)NNc2nc3cc4c(cc3s2)OCO4)cc(OC)c1OC	.	.	.	41	.	.	.	.
NS(=O)(=O)c1ccc(CCNC(=O)c2ccc[nH]c2=S)cc1	.	.	.	43	.	.	.	.
N#CCC(=O)N/N=C/c1cc(Br)ccc1OCc1cccc2ccccc12	.	.	.	.	.	.	/	/
Cc1ccccc1SCC(=O)OCC(=O)Nc1sccc1C(N)=O	.	.	.	.	.	.	/	/
O=c1[nH]cnc2[nH]ncc12	.	.	.	49	.	.	.	.
CSc1ccc(Cn2c(C)c(C(=O)NCc3ccc4c(c3)OCCO4)sc2=O)cc1	/	/	/	/	.	.	/	/
SMILES	HDAC3 inhib	AHR activator	CTSL1 counter-1	PfM18AAP inh-1	SENP1 FRET inh	GAA850 FXN act	PfM18AAP inh-2	CTSL1 counter-2
Cc1ccc2nc3c(cc2c1)c(NC(=O)c1ccccn1)nn3CC(C)C	.	.	.	.	.	.	/	/
Cc1cc(C)nc(N/N=C/C2=C(N3CCOCC3)C(=C/c3ccccc3)/CC2)n1	.	.	.	36	.	.	.	.
CC(=O)c1ccc(NC(=S)NCCc2ccc(S(N)(=O)=O)cc2)cc1	.	.	.	.	.	.	/	/
C/C(CC(=O)Nc1ccc2ccccc2c1)=N\NC(=O)c1ccc(O)c(O)c1	.	.	.	68	.	.	50	.
COc1cc(/C=C/C(=O)CC(=O)/C=C/c2ccc(O)c(OC)c2)ccc1O	.	.	.	35	.	.	.	.
CCN(CC(O)CON=C1c2ccccc2-c2ccccc21)S(=O)(=O)c1ccc(Cl)cc1 (centres undefined)	.	.	.	.	.	.	/	/
COc1ccc(-n2c(SCC#N)nc3c(sc(=S)n3-c3ccccc3)c2=O)c(OC)c1	.	.	.	35	.	.	.	.
CCNc1nc(CC)nc2c1oc1ccccc12	.	.	.	.	.	.	/	/
CCOC(=O)NC1(Nc2cccc(Cl)c2)Oc2ccccc2O1	.	.	.	52	.	.	63	.
COc1ccc(NC(=S)NNC(=O)C(C)n2nc(C)c([N+](=O)[O-])c2C)cc1 (centres undefined)	.	.	.	.	.	.	/	/
Cn1cccc1/C=N/NC(=O)c1cc2ccccc2cc1O	.	.	.	.	.	.	/	/
O=C(Oc1ccc(C(=S)N2CCCCC2)cc1)c1ccccc1	.	.	.	37	.	.	.	.
COc1ccc(-c2c(C)nc3c(-c4ccccn4)cnn3c2N)cc1	.	/	/	38	.	.	.	.
CC(=O)c1c(O)cc(C)n(Nc2nc(C)cc(C)n2)c1=O	.	.	.	34	.	.	.	.
COC(=O)C1=C(C(=O)c2ccc(C)cc2)C(c2ccc(OC)c(OC)c2)n2nnnc2N1 (centres undefined)	.	.	.	47	.	.	.	.
CC(C)(C)C1CCNC(=O)CC1 (centres undefined)	/	/	/	/	.	.	/	/
CCCCc1cc(=O)oc2cc(C)cc(OCC(=O)N3CCC(C(=O)O)(c4ccccc4)CC3)c12	.	.	.	.	.	.	/	/
CCN(CC)c1ccc(NS(=O)(=O)c2ccc(-c3ccc(=O)[nH]n3)o2)c(C)c1	.	.	.	45	.	.	.	.
C/C(=N\Nc1nc2ccccc2c(=O)n1O)c1ccco1	.	.	.	38	.	.	.	.
Cc1cccc2sc(NNC(=O)c3cc(=O)c4ccccc4o3)nc12	.	67	.	44	.	.	.	.
CCc1ccc(CN(C)C(=O)C2=CC=CN3CCS(=O)(=O)N=C23)cc1	/	/	/	/	.	.	/	/
Nc1ncc(Br)cc1S(=O)(=O)NCCC(=O)NCCc1ccc(Cl)cc1	.	.	.	.	.	.	/	/
NS(=O)(=O)c1ccc(NC(=S)NCCc2ccccc2)cc1	.	.	.	41	.	.	.	.
CCOC(=O)Cc1csc(NC(=O)CSc2nnc(-c3ccc(NS(=O)(=O)CC)cc3)o2)n1	.	.	.	39	.	.	.	.
CN(/N=C/c1ccncc1)C1=NCCN1	.	.	.	.	.	.	/	/
O=C(NCCCO)/C(=C/c1ccc(-c2cccc([N+](=O)[O-])c2)o1)NC(=O)c1ccccc1	.	.	.	.	.	.	/	/
CCN(CC)c1ccc(S(=O)(=O)N2CCOCC2)cc1NC(=O)COC(=O)/C=C/c1ccc(C)o1	.	.	.	/	.	.	/	/
Cc1cccc(NC(=O)CSc2nnc(C)c(C)n2)c1	.	.	.	.	.	.	/	/

Source: PubChem BioAssay (several laboratories)
